Screening results as filed in PubChem BioAssay.
Sampled rows, rich in hits. Any-hit rate of the full collection: about 2%.
HIF act: HIF pathway transcriptional activation; AID 1910; activation, % at 7.5 µM (by protocol); 300,000 tested, 0.32% active; U2OS HRE-luciferase reporter, luminescence; normalized: DMSO 0%, desferrioxamine 100%;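 active = mean activation of at least 10% of the iron chelator positive control signal, with at least half of replicates also reaching 10%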
EBV LMP1 NFkB: inhibitors of Epstein-Barr LMP1-induced NF-kappaB reporter | AID 504558 | 350,000 tested, 0.69% active | inhibition, % at 12.5 µM | LMP1-induced NF-kappaB luciferase reporter cells, luminescence; in the data active = inhibition above about 41%
TROY signal inh: TROY signaling inhibition | Q293 LMP1-TROYcd NF-kB luciferase reporter, 4 h | inhibition, % at 10 µM | 360,000 tested, 0.98% active | AID 1347056;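 active = compounds whose plate-normalised and pattern-corrected inhibition of the luciferase reporter signal at the single screening dose is 50% or more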
NR2E3 ag-1: agonists of human NR2E3 nuclear receptor; Q9Y5X4; CHO-S Gal4-NCOR/VP16-NR2E3 two-hybrid, luciferase; AID 602229; inhibition of corepressor binding, % at 3.98 µM; 360,000 tested, 0.35% active;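 active = inhibition above the mean of all tested compounds plus 3 SD, cut at about 70% in these data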;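 note: higher means lower luciferase signal from less NR2E3 corepressor binding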
Target sequence (Q9Y5X4 whole entry, looked up, the tested form may be a part): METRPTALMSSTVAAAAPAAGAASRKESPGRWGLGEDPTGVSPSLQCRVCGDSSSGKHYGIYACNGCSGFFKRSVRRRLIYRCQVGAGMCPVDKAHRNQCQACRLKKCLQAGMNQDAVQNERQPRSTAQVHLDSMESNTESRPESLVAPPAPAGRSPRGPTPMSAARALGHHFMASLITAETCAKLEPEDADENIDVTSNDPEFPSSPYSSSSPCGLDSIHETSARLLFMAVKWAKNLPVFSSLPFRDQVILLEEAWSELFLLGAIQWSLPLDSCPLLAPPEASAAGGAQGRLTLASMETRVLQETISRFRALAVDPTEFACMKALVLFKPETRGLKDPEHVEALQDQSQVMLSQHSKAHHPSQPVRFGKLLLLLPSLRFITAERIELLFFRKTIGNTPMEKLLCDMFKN
NR2E3 ag-2: activates human photoreceptor nuclear receptor NR2E3. Q9Y5X4. 320,000 tested, 0.12% active. AID 2300. GST-NR2E3/biotin-RetCOR TR-FRET, 1536-well. inhibition of corepressor binding, % at 4.78 µM;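 active = percent inhibition above the cutoff of mean plus 3 SD of all tested compounds, set per screening campaign, cut at about 20% in these data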
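Material: NR2E3–RetCOR corepressor complex | Quantity: 1.35 nM GST-tagged NR2E3 final | Schedule: 5 h at 4 °C | Replication: Singlicate compound wells | Reagent: RetCOR corepressor, biotinylated, 7 nM | Controls: Biotin wells as high control, 0.6% DMSO wells as low control | Signal: TR-FRET, Eu(K)-anti-GST donor, streptavidin-D2 acceptor, ex 340, em 617/671 nm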
A number is an active result; – = inactive; · = not tested or not shown.

SMILES	HIF act	EBV LMP1 NFkB	TROY signal inh	NR2E3 ag-1	NR2E3 ag-2
CC1CCN(C(=O)c2nc[nH]c2C(=O)O[C@H](C)c2ccccc2)CC1	·	–	–	–	–
COc1ccc(C(=O)N2CCCC2(C)C(=O)NCC(C)C)cc1C(F)(F)F (stereo not drawn)	·	·	–	–	·
Cc1nc(-c2ccc(NC(=O)c3ccco3)cc2)cs1	–	64	50	–	–
CCC(=O)Nc1cccc(-c2csc(-c3ccccc3)n2)c1	–	–	–	–	–
Cc1nn(CCCC(=O)NCCc2ccccc2)c(=O)c2nccn12	–	–	–	–	–
CC(NC(=O)c1cc2c(s1)CS(=O)(=O)C2)c1ccccc1 (stereo not drawn)	124.9	–	–	–	–
N#Cc1c(-c2ccccc2)nc(SCC(=O)N(c2ccccc2)c2ccccc2)[nH]c1=O	–	–	–	–	–
CC(=O)Nc1cc2nn(-c3ccccc3)nc2cc1Cl	–	–	–	–	–
CC1CCc2nc(N)c(C#N)c(-c3cccnc3)c2C1 (stereo not drawn)	–	58.6	54.2	–	–
Cc1cc(NC(=O)CSCC(=O)OCC(=O)Nc2ccc(OC(F)F)cc2)no1	·	–	–	–	–
CCC/C(=N\NC(=O)C1CC1)c1ccccc1	–	·	–	–	–
N#Cc1c(Nc2ccccc2)sc(C(=O)c2ccc(F)cc2)c1N	–	42.7	–	–	–
O=C(Nc1ccc2c(c1)nc1n2CCSC1)c1ccco1	–	45.1	–	–	–
COc1cccc(C(=O)NCC2CCCN(C(=O)Cc3cccc(C)c3)C2)c1OC (stereo not drawn)	·	–	–	–	·
Cc1c(CNCCCc2ccccc2)c(C(=O)O)c(C)n1Cc1ccccc1	–	–	51.6	–	–
O=C(O)c1cccnc1SCc1ccccc1Cl	108.1	–	–	–	–
O=C(NCc1cccc(C(F)(F)F)c1)c1ccc(=O)[nH]c1	–	–	–	–	–
CC(C)(C)c1ccc(CC(=O)N2CCC2(C)C(=O)NS(=O)(=O)c2ccccc2Cl)cc1 (stereo not drawn)	·	·	–	–	·
O=c1cc(C2CCCCC2)[nH]c(=O)[nH]1	·	52	–	–	·
CCOc1ccc(-n2nnnc2-c2nc3ccccc3s2)cc1	–	–	62	–	–
CCN(Cc1ccc2c(c1)OCO2)C(=O)CSc1ncnc2sccc12	·	–	–	–	–
CC(C)C[C@H](NC(=O)N1CCn2c1nc1ccccc12)C(=O)NCC1CCCO1 (stereo partly drawn)	–	–	–	–	–
CCOc1ccc(-c2c(C(=O)N/N=C/c3cccnc3)nnn2-c2nonc2N)cc1	24.8	–	–	–	–
Cc1noc(C)c1CSc1nc2ccccc2nc1NS(=O)(=O)c1ccc(Cl)cc1	–	–	57	–	–
O=C(Nc1ccc(N2CCN(C(=O)c3ccccc3)CC2)cc1)c1cc2ccccc2o1	·	–	70.4	–	–
SMILES	HIF act	EBV LMP1 NFkB	TROY signal inh	NR2E3 ag-1	NR2E3 ag-2
COC(=O)[C@]12CCCCC=C1N(Cc1ccccc1)C(=O)[C@H](CC(=O)N1CCC(c3ccccc3)CC1)C2	·	·	–	–	·
Cc1ccc(-n2cnc3cc(NCc4cccs4)ccc32)cc1	–	–	–	–	–
CC1=CC(=C2C(=O)c3ccccc3C2=O)C=C(C)N1Cc1ccco1	–	–	–	–	–
CCOc1ccc(NC(=O)CCc2nnc3ccc(N4CCC5(CC4)OCCO5)nn23)cc1	–	48	–	–	–
Cc1cc(C)c2c3c(sc2n1)C(=O)N(c1ccccc1C)CC(=O)N3	–	–	–	–	–
CCCOc1ccc(C(=O)C(CN2CCOCC2)c2ccccc2)cc1 (stereo not drawn)	–	–	–	–	–
N/C(=N\OC(=O)COc1ccc2ccccc2c1Br)c1ccccn1	–	–	–	–	–
CCC(/C=C1\Sc2ccc(OC)cc2N1CCO)=C\c1sc2ccc(OC)cc2[n+]1CCO	·	45.8	–	–	–
C[C@@H]1C2CC(C/C2=N\NC(=O)c2ccncc2)C1(C)C (stereo partly drawn)	–	71.8	–	–	–
COC(=O)CCSc1nc(N2CCOCC2)c2c(c1C#N)CC(C)(C)OC2	–	–	–	–	–
COc1cccc(/C=N/NC(=O)CNC(=O)/C=C\c2ccccc2)c1O	–	–	–	–	–
COc1cc(CNc2ncnc3c2ncn3[C@H]2CN(Cc3cccc4ccccc34)C[C@@H](CO)O2)cc(OC)c1OC	·	·	–	–	·
COc1ccc2cc(C(N)=O)/c(=N\NC(=O)c3ccccc3)oc2c1	–	46	58	–	–
O=C(Nc1c(F)cccc1F)c1cnc(N2CCN(c3ccccn3)CC2)c2ccccc12	–	–	–	–	–
C(/C=C/c1ccccc1)=N/N1CCN(c2ccccc2)CC1	–	–	–	–	–
COc1cc2c(CCNC(C)=O)c[nH]c2cc1Cl	·	74.2	–	–	–
O=C(C1CCCN(Cc2ccccc2F)C1)N1CCc2ccccc2C1 (stereo not drawn)	108.4	–	–	–	–
O=C(CCc1ccc(F)c(F)c1)NC1CCCN(Cc2ccc(Cl)cc2)C1 (stereo not drawn)	–	80	–	–	–
CCN1CCN(CCC(=O)Nc2ccccc2C)CC1	–	–	–	–	–
Cc1cc(Br)ccc1NC(=O)CNC(=O)CSc1ncccn1	·	–	–	–	–
CC(C)(C)n1ncc2c(=O)n(CC(=O)N3CCc4ccccc43)cnc21	–	–	60	–	–
Cc1cc(S(=O)(=O)Nc2ccc(C(=O)NCc3ccncc3)cc2)ccc1F	–	–	–	–	–
CC(C)OC(=O)N(C)C[C@@H]1OCc2cnnn2CCCC(=O)N([C@@H](C)CO)C[C@H]1C	·	–	–	–	·
CCOC(=O)N1CCN(c2ccc(Cl)c(Cl)c2)CC1	107	–	–	–	–
CCN(CC)CCOc1ccc2c(c1)C(=NO)c1cc(OCCN(CC)CC)ccc1-2	61.6	–	–	–	–
SMILES	HIF act	EBV LMP1 NFkB	TROY signal inh	NR2E3 ag-1	NR2E3 ag-2
CC1(Cc2ccc(Cl)cc2)C(=O)Nc2c(Cl)ccc(Cl)c21 (stereo not drawn)	·	·	–	–	·
Cc1ccc(C)c(CNS(=O)(=O)c2ccc3c(c2)C(C)(C)C(=O)N3C)c1	12	–	–	–	–
Cc1ccc2oc(-c3cccc(NC(=O)Cn4cnc5c(=O)n(C)c(=O)n(C)c54)c3)nc2c1	–	·	·	·	–
O=C(CNCc1ccc(Cl)cc1)Nc1cc(S(=O)(=O)N2CCCC2)ccc1Cl	·	–	–	–	·
Clc1ccc(-n2ncc3c(NCc4cccnc4)ncnc32)cc1Cl	–	–	51.0	–	–
COc1ccc(NC(=O)C(=O)NNC(=O)c2ccc(Cl)cc2Cl)cc1	512	–	–	–	–
O=C(Oc1c(CN2CCOCC2)cc(Cl)c2cccnc12)c1ccccc1Cl	–	71	–	–	–
CC(C)CN1CCC(=O)N([C@H](COc2ccccc2)c2ccccc2)CC1	–	–	–	–	–
CN(C)S(=O)(=O)N1CCC(Oc2cccc(C(=O)NC3CCOC3)c2)CC1 (stereo not drawn)	–	–	–	–	–
CC(C)NC(=O)Nc1nnc([C@@H]2C[C@H](O)[C@@H](CO)O2)s1	·	·	–	–	·
COc1cc2cc(C(=O)N3CCN(c4ccccc4OC)CC3)[nH]c2cc1OC	–	53	–	–	·
